# Compounds with a hit are over-represented: about 1.9% of the library has one in this group of screens.
# NPY-Y1 antag – NPY-Y1 (human) receptor antagonism. P25929. HEK293-CNG Y1 cells, membrane potential fluorescence; NPY at EC95, then isoproterenol. inhibition, % at 3.6 µM. 200,000 compounds, 1% hits;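 active = inhibition above the campaign mean inhibition of all tested compounds plus 3 SD, cut at about 20% in these data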;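 also: 0% = DMSO wells given NPY plus isoproterenol and 100% = isoproterenol alone without NPY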
#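 Material: Y1- and CNG-channel-expressing HEK293 cells / Probe or stimulus: NPY 25 nM then isoproterenol 1 µM plus Ro 20-1724 25 µM / Doses: 3.6 µM single dose, DMSO 0.4% / Schedule: compound incubation 1 h at room temperature, readout 45 min post-stimulation / Signal: membrane potential fluorescence / Benchmarks: isoproterenol-only wells as full block versus NPY-plus-isoproterenol wells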
# NPY-Y2 PAM-ag – potentiators or agonists of human neuropeptide Y receptor Y2 | activation, % at 3.6 µM | P49146 | cells expressing NPY-Y2, potentiator/agonist read-out | 220,000 compounds, 0.45% hits; in the data active = activation above about 27%;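 also: cells stimulated with NPY near EC25 plus isoproterenol at EC100; 0% = vehicle plus submaximal agonist and 100% = vehicle plus saturating agonist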
# Target sequence (P49146 whole entry, looked up): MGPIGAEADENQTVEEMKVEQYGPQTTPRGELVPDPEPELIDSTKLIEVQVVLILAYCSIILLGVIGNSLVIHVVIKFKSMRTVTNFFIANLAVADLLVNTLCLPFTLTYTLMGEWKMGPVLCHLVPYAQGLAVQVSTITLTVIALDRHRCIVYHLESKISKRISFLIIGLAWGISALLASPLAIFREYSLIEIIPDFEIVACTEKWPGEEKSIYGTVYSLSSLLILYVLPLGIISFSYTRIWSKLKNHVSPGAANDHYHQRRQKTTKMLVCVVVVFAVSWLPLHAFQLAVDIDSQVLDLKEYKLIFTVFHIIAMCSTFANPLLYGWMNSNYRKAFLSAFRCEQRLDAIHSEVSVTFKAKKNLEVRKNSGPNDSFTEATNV
# NPY-Y2 antag – NPY-Y2 (human) receptor antagonism. P49146. NPY-Y2 expressing cells, antagonist mode. 140,000 compounds, 0.99% hits. AID 793. inhibition, % at 2.7 µM;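 also: 0% = vehicle with agonist challenge and 100% = reference antagonist with challenge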
# NPY1 pot ag – potentiators or agonists of human neuropeptide Y receptor Y1; 220,000 compounds, 0.37% hits; P25929; activation, % at 3.6 µM; NPY-Y1 expressing cells, potentiator/agonist activation; in the data active = activation above about 33%, passing the limit was not always enough;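 also: cells stimulated with NPY at EC10 then isoproterenol at EC100; 0% = low agonist plus stimulus and 100% = saturating agonist plus stimulus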
# NPY-Y1 ant conf – confirmation of human neuropeptide Y receptor Y1 antagonists. shares compounds with NPY-Y1 antag. HEK293-CNG NPY-Y1, membrane potential fluorescence, cAMP; NPY challenge against isoproterenol-raised cAMP. inhibition, % at 3.6 µM. 1,200 compounds, 21% hits. AID 1254; in the data active = inhibition above about 20%;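 also: 0% = vehicle with agonist plus stimulus and 100% = stimulus alone without agonist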
# NPY-Y2 antag ct – human NPY-Y2 antagonism in NPY-Y1 counter-screen; shares compounds with NPY-Y1 antag; inhibition, % at 3.6 µM; HEK293 NPY-Y2 CNG membrane potential fluorescence; cells given NPY, then isoproterenol; AID 1255; 1,200 compounds, 28% hits;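 also: 0% = DMSO with agonist challenge and 100% = reference antagonist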
# Starred values were filed as active, the others as inactive; x = not tested or not shown. Rule as the data show it, unless noted: active = inhibition above about 17%; inactive = the rest.
SMILES,NPY-Y1 antag,NPY-Y2 PAM-ag,NPY-Y2 antag,NPY1 pot ag,NPY-Y1 ant conf,NPY-Y2 antag ct
Nc1nc(CN2CCN(c3ccccc3)CC2)nc(N2CCCc3ccccc32)n1,21.7*,-17.3,12.8,-38.0,8.2,8.5
CCNc1nc(NCC)nc(SCCOC(=O)c2ccccc2)n1,7.9,-1.9,2.1,-23.2,x,x
Brc1csc(/C=N/Nc2nc3ccccc3s2)c1,3.4,0.7,1.4,-11.7,x,x
COc1ccccc1N1CCN(C(=O)C2c3ccccc3Oc3ccccc32)CC1,22.8*,4.4,14.3,1.8,7.2,12.1
COc1ccc(C(=O)/C(C#N)=N/Nc2cccc([N+](=O)[O-])c2)cc1,26.4*,-4.9,x,-15.1,29.5*,16.6
CCCCC[n+]1cccc2c3ccccc3ccc21,6.6,20.9,x,0.0,x,x
COc1ccccc1N(C)S(=O)(=O)c1ccc(C(=O)OCC(=O)NCc2ccco2)cc1,1.9,4.2,2.3,15.1,x,x
CCCCCCCOC(=O)C[N+](C)(C)CCOC1CC2CCC1(C)C2(C)C (stereo not given),13.4,0.4,15.0,-51.3,x,x
CCOCCCNC(=O)c1ccc(-n2c(=S)[nH]c3ccccc3c2=O)cc1,4.2,2.0,x,-20.2,x,x
c1ccc(OCc2noc(CN3CCC(C4CCCCC4)C3)n2)cc1 (stereo not given),4.8,-2.5,x,-10.6,x,x
O=[N+]([O-])c1ccc(C2Oc3ccccc3C3CC(c4ccccc4)=NN32)s1 (stereo not given),4.1,-3.7,-1.8,9.9,x,x
C=CCc1ccccc1OCCSc1nc2ccc([N+](=O)[O-])cc2s1,20.9*,-2.4,10.6,2.2,16.2,15.8
COc1ccc(-c2noc(C(=O)NCc3ccc(F)cc3)n2)cc1OC,10.0,-13.6,x,-30.4,x,x
C=CCNC(=O)c1onc(CSc2ccc(Cl)cc2)c1C(=O)O,22.1*,-23.9,10.2,-8.9,15.5,11.5
CCSC1=NCCN1C(=O)c1ccc(S(=O)(=O)N(C)C)cc1,2.1,2.4,x,-22.2,x,x
Cc1ccc(-c2ccc(C(=O)O)[nH]2)cc1,28.1*,-43.3,11.3,-39.2,7.3,7.6
COc1ccc2nc(SC(C(=O)c3ccccc3)c3ccccc3)nc(C)c2c1 (stereo not given),39.5*,-29.9,15.2,-46.0,26.7*,35.0*
Cc1cccc(OCc2n(CC(=O)OC3CC(C)CCC3C(C)C)c3ccccc3[n+]2C)c1 (stereo not given),28.5*,-24.7,x,-48.5,24.1*,38.9*
N#CCc1c(C#N)c(N)nc(Nc2ccccc2)c1C#N,x,-4.7,x,22.8,x,x
N=c1n(CCO)c2ccccc2n1Cc1ccc(Cl)cc1,11.1,-19.9,5.9,-27.1,x,x
Fc1ccccc1C1c2[nH]c3ccccc3c2CCN1Cc1cccn1-c1ncccn1 (stereo not given),29.2*,-48.8,x,-20.6,8.3,14.1
CC(Sc1c[nH]c2ccccc12)C(=O)O (stereo not given),27.5*,-16.5,10.0,-42.0,5.1,4.0
CC(=O)Oc1c(Cl)c(N2CCOCC2)c(OC(C)=O)c2ccccc12,7.8,-2.2,-1.2,-16.6,x,x
COC(=O)c1ccc(NC(C)=O)cc1O,7.5,-0.9,x,-12.6,x,x
COc1ccc(-c2ccc(C(=O)O)c(=O)[nH]2)cc1,-3.2,6.4,x,-7.9,x,x
SMILES,NPY-Y1 antag,NPY-Y2 PAM-ag,NPY-Y2 antag,NPY1 pot ag,NPY-Y1 ant conf,NPY-Y2 antag ct
O=C(CSc1nnc(COc2ccccc2Cl)o1)NC(=O)NCc1ccco1,x,0.0,x,-13.0,x,x
CN(c1cccc(NC(=O)c2ccc(C(C)(C)C)cc2)c1)S(C)(=O)=O,3.2,5.0,x,4.9,x,x
O=S1(=O)CCC(NC(=S)N2CCOCC2)C1 (stereo not given),-1.3,-9.4,1.9,-4.5,x,x
COc1ccc(Nc2nc3ccc(OC)cc3s2)cc1,-5.0,6.3,x,23.9,x,x
Cc1cc(C)nc(SCc2ccc(C(=O)N/N=C/c3ccccc3C(=O)O)cc2)n1,30.4*,-21.9,x,-14.6,1.2,0.5
COc1ccc(-c2cc(-c3n[nH]c(=S)n3-c3cc(OC)ccc3OC)[nH]n2)cc1,26.9*,-36.0,5.0,-70.1,23.1*,43.7*
CCNC(=S)Nc1ccc(Cl)c(C(F)(F)F)c1,-0.6,11.9,-3.4,4.1,x,x

# Screening results as filed in PubChem BioAssay.
